Laboratory results published in ChEMBL document CHEMBL1152495, “Synthesis and antimicrobial studies of novel methylene bridged benzisoxazolyl imidazo[2,1-b][1,3,4]thiadiazole derivatives” (2009).
Values after ≈ are worked out from the molar mass of the structure shown.

Experiments:
Type in all cases: functional
Staphylococcus aureus [1] = experiment: Antibacterial activity against Staphylococcus aureus ATCC 25923 at 100 ug/ml after 24 hrs by agar well diffusion method; conditions: ATCC 25923, 24 h, read-out: IZ
Outline: (§1)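 Agar well diffusion on Mueller Hinton agar (20 mL per dish), seeded homogeneously with liquid bacterial culture by spread plating. Samples loaded directly into wells, dimethylformamide as solvent control, ampicillin as reference drug. Plates incubated at 37 °C for 24 h. All determinations done in triplicate.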

Bacillus subtilis [2] = experiment: Antibacterial activity against Bacillus subtilis ATCC 6633 at 100 ug/ml after 24 hrs by agar well diffusion method; conditions: ATCC 6633, 24 h, read-out: IZ; outline: as §1
Escherichia coli [3] = experiment: Antibacterial activity against Escherichia coli ATCC 35218 at 100 ug/ml after 24 hrs by agar well diffusion method; conditions: ATCC 35218, 24 h, read-out: IZ; outline: as §1
Pseudomonas aeruginosa [4] = experiment: Antibacterial activity against Pseudomonas aeruginosa ATCC 10145 at 100 ug/ml after 24 hrs by agar well diffusion method; conditions: ATCC 10145, 24 h, read-out: IZ; outline: as §1
Candida albicans [5] = experiment: Antifungal activity against Candida albicans at 100 ug/ml after 72 hrs by agar well diffusion method; conditions: read-out: IZ
Outline: (§2)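 Fungi grown on Potato Dextrose Agar (20 mL per dish), seeded homogeneously with liquid culture by spread plating. Samples loaded directly into agar wells, with dimethylformamide as solvent control and clotrimazole as reference drug. Plates incubated at 25 °C for 72 h, triplicate determinations.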

Aspergillus fumigatus [6] = experiment: Antifungal activity against Aspergillus fumigatus at 100 ug/ml after 72 hrs by agar well diffusion method; conditions: read-out: IZ; outline: as §2
Staphylococcus aureus [7] = experiment: Antibacterial activity against Staphylococcus aureus ATCC 25923 after 24 hrs by agar well diffusion method; conditions: ATCC 25923, 24 h; outline: as §1
Bacillus subtilis [8] = experiment: Antibacterial activity against Bacillus subtilis ATCC 6633 after 24 hrs by agar well diffusion method; conditions: ATCC 6633, 24 h; outline: as §1
Escherichia coli [9] = experiment: Antibacterial activity against Escherichia coli ATCC 35218 after 24 hrs by agar well diffusion method; conditions: ATCC 35218, 24 h; outline: as §1
Pseudomonas aeruginosa [10] = experiment: Antibacterial activity against Pseudomonas aeruginosa ATCC 10145 after 24 hrs by agar well diffusion method; conditions: ATCC 10145, 24 h; outline: as §1
Candida albicans [11] = experiment: Antifungal activity against Candida albicans after 72 hrs by agar well diffusion method; outline: as §2
Aspergillus fumigatus [12] = experiment: Antifungal activity against Aspergillus fumigatus after 72 hrs by agar well diffusion method; outline: as §2

Row | Structure (SMILES) | MIC (Staphylococcus aureus [7]) | MIC (Bacillus subtilis [8]) | MIC (Escherichia coli [9]) | MIC (Pseudomonas aeruginosa [10]) | MIC (Candida albicans [11]) | MIC (Aspergillus fumigatus [12]) | zone of inhibition at 100 µg/mL (Staphylococcus aureus [1]) | zone of inhibition at 100 µg/mL (Bacillus subtilis [2]) | zone of inhibition at 100 µg/mL (Escherichia coli [3]) | zone of inhibition at 100 µg/mL (Pseudomonas aeruginosa [4]) | zone of inhibition at 100 µg/mL (Candida albicans [5]) | zone of inhibition at 100 µg/mL (Aspergillus fumigatus [6])
1 | O=c1oc2ccccc2cc1-c1nc2sc(Cc3noc4ccccc34)nn2c1Br | 2 µg/mL (≈ 4.17 µM) | 3 µg/mL (≈ 6.26 µM) | 2.5 µg/mL (≈ 5.22 µM) | 2.5 µg/mL (≈ 5.22 µM) | 3 µg/mL (≈ 6.26 µM) | 2.5 µg/mL (≈ 5.22 µM) | 15 mm | 10 mm | 13 mm | 14 mm | 14 mm | 17 mm
2 | Brc1ccc(-c2nc3sc(Cc4noc5ccccc45)nn3c2Br)cc1 | 2 µg/mL (≈ 4.08 µM) | 2.5 µg/mL (≈ 5.1 µM) | 2 µg/mL (≈ 4.08 µM) | 2 µg/mL (≈ 4.08 µM) | 2.5 µg/mL (≈ 5.1 µM) | 2.5 µg/mL (≈ 5.1 µM) | 13 mm | 12 mm | 14 mm | 16 mm | 16 mm | 16 mm
3 | COc1ccc(-c2cn3nc(Cc4noc5ccccc45)sc3n2)cc1 | 3.5 µg/mL (≈ 9.66 µM) | 2.5 µg/mL (≈ 6.9 µM) | 3 µg/mL (≈ 8.28 µM) | 3 µg/mL (≈ 8.28 µM) | 3 µg/mL (≈ 8.28 µM) | 2 µg/mL (≈ 5.52 µM) | 10 mm | 14 mm | 12 mm | 11 mm | 15 mm | 19 mm
4 | O=[N+]([O-])c1ccc(-c2nc3sc(Cc4noc5ccccc45)nn3c2Br)cc1 | 2 µg/mL (≈ 4.38 µM) | 2.5 µg/mL (≈ 5.48 µM) | 3.5 µg/mL (≈ 7.67 µM) | 3 µg/mL (≈ 6.57 µM) | 4 µg/mL (≈ 8.77 µM) | 4.5 µg/mL (≈ 9.86 µM) | 11 mm | 12 mm | 10 mm | 11 mm | 9 mm | 8 mm
5 | Clc1ccc(-c2cn3nc(Cc4noc5ccccc45)sc3n2)cc1 | 2 µg/mL (≈ 5.45 µM) | 0.5 µg/mL (≈ 1.36 µM) | 1.5 µg/mL (≈ 4.09 µM) | 3 µg/mL (≈ 8.18 µM) | 3.5 µg/mL (≈ 9.54 µM) | 1.5 µg/mL (≈ 4.09 µM) | 12 mm | 17 mm | 18 mm | 12 mm | 11 mm | 16 mm
6 | Brc1ccc(-c2cn3nc(Cc4noc5ccccc45)sc3n2)cc1 | 2.5 µg/mL (≈ 6.08 µM) | 0.5 µg/mL (≈ 1.22 µM) | 1 µg/mL (≈ 2.43 µM) | 2.5 µg/mL (≈ 6.08 µM) | 2 µg/mL (≈ 4.86 µM) | 3.5 µg/mL (≈ 8.51 µM) | 15 mm | 18 mm | 20 mm | 14 mm | 22 mm | 13 mm
7 | O=c1oc2ccccc2cc1-c1cn2nc(Cc3noc4ccccc34)sc2n1 | 3 µg/mL (≈ 7.49 µM) | 1 µg/mL (≈ 2.5 µM) | 3.5 µg/mL (≈ 8.74 µM) | 3 µg/mL (≈ 7.49 µM) | 2.5 µg/mL (≈ 6.24 µM) | 3.5 µg/mL (≈ 8.74 µM) | 13 mm | 15 mm | 10 mm | 10 mm | 20 mm | 13 mm
8 | CC1(C)S[C@@H]2[C@H](NC(=O)[C@H](N)c3ccccc3)C(=O)N2[C@H]1C(=O)O [AMPICILLIN] | 1 µg/mL (≈ 2.86 µM) | 0.5 µg/mL (≈ 1.43 µM) | – | 2 µg/mL (≈ 5.72 µM) | – | – | 19 mm | 18 mm | 16 mm | 17 mm | – | –
9 | Clc1ccccc1C(c1ccccc1)(c1ccccc1)n1ccnc1 [CLOTRIMAZOLE] | – | – | – | – | 2 µg/mL (≈ 5.8 µM) | 2 µg/mL (≈ 5.8 µM) | – | – | – | – | 22 mm | 20 mm

More lines, main results first:

Row | MIC (Staphylococcus aureus [7]) | MIC (Bacillus subtilis [8]) | MIC (Escherichia coli [9]) | MIC (Pseudomonas aeruginosa [10]) | MIC (Candida albicans [11]) | MIC (Aspergillus fumigatus [12]) | Structure (SMILES) | zone of inhibition at 100 µg/mL (Staphylococcus aureus [1]) | zone of inhibition at 100 µg/mL (Bacillus subtilis [2]) | zone of inhibition at 100 µg/mL (Escherichia coli [3]) | zone of inhibition at 100 µg/mL (Pseudomonas aeruginosa [4]) | zone of inhibition at 100 µg/mL (Candida albicans [5]) | zone of inhibition at 100 µg/mL (Aspergillus fumigatus [6])
10 | 1.5 µg/mL (≈ 3.97 µM) | 2.5 µg/mL (≈ 6.62 µM) | 3 µg/mL (≈ 7.95 µM) | 3.5 µg/mL (≈ 9.27 µM) | 3.5 µg/mL (≈ 9.27 µM) | 4 µg/mL (≈ 10.6 µM) | O=[N+]([O-])c1ccc(-c2cn3nc(Cc4noc5ccccc45)sc3n2)cc1 | 14 mm | 11 mm | 13 mm | 8 mm | 10 mm | 11 mm
11 | 1.5 µg/mL (≈ 3.37 µM) | 0.5 µg/mL (≈ 1.12 µM) | 2 µg/mL (≈ 4.49 µM) | 2.5 µg/mL (≈ 5.61 µM) | 3 µg/mL (≈ 6.73 µM) | 4 µg/mL (≈ 8.97 µM) | Clc1ccc(-c2nc3sc(Cc4noc5ccccc45)nn3c2Br)cc1 | 17 mm | 18 mm | 15 mm | 12 mm | 15 mm | 10 mm
12 | 1 µg/mL (≈ 2.77 µM) | 2 µg/mL (≈ 5.53 µM) | 3 µg/mL (≈ 8.3 µM) | 3 µg/mL (≈ 8.3 µM) | 3.5 µg/mL (≈ 9.68 µM) | 2.5 µg/mL (≈ 6.92 µM) | O=Nc1c(-c2ccccc2)nc2sc(Cc3noc4ccccc34)nn12 | 18 mm | 13 mm | 11 mm | 10 mm | 13 mm | 16 mm
13 | 1 µg/mL (≈ 3.01 µM) | 2 µg/mL (≈ 6.02 µM) | 3.5 µg/mL (≈ 10.5 µM) | 3.5 µg/mL (≈ 10.5 µM) | 3.5 µg/mL (≈ 10.5 µM) | 2 µg/mL (≈ 6.02 µM) | c1ccc(-c2cn3nc(Cc4noc5ccccc45)sc3n2)cc1 | 16 mm | 11 mm | 9 mm | 9 mm | 12 mm | 19 mm
14 | 1.5 µg/mL (≈ 3.4 µM) | 0.5 µg/mL (≈ 1.13 µM) | 2 µg/mL (≈ 4.53 µM) | 2 µg/mL (≈ 4.53 µM) | 4 µg/mL (≈ 9.06 µM) | 2.5 µg/mL (≈ 5.66 µM) | COc1ccc(-c2nc3sc(Cc4noc5ccccc45)nn3c2Br)cc1 | 11 mm | 18 mm | 16 mm | 17 mm | 10 mm | 15 mm
15 | 1.5 µg/mL (≈ 6.46 µM) | 1 µg/mL (≈ 4.31 µM) | 3.5 µg/mL (≈ 15.1 µM) | 2.5 µg/mL (≈ 10.8 µM) | 3 µg/mL (≈ 12.9 µM) | 3.5 µg/mL (≈ 15.1 µM) | Nc1nnc(Cc2noc3ccccc23)s1 | 15 mm | 15 mm | 10 mm | 14 mm | 14 mm | 11 mm
16 | 1 µg/mL (≈ 2.43 µM) | 2.5 µg/mL (≈ 6.08 µM) | 3 µg/mL (≈ 7.29 µM) | 2 µg/mL (≈ 4.86 µM) | 3 µg/mL (≈ 7.29 µM) | 3.5 µg/mL (≈ 8.51 µM) | Brc1c(-c2ccccc2)nc2sc(Cc3noc4ccccc34)nn12 | 18 mm | 12 mm | 11 mm | 16 mm | 14 mm | 12 mm
